For one compound, Activity and ED50 results are on record in ChEMBL document CHEMBL2040780, “Antiarrhythmic properties of phenylpiperazine derivatives of phenytoin with α₁-adrenoceptor affinities” (Bioorg Med Chem, 2012).

The structures appear in SMILES notation. Active and inactive are the calls of the source.

In the first series the test system is Rattus norvegicus. Briefly: Antiarrhythmic activity in Wistar rat assessed as effect on heart beat at 10 mg/kg, iv after 1 min. Type of series: functional.
Settings: not given
Summed up:
(§1)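 Male Wistar rats (180–250 g), anaesthetised with thiopental 60 mg/kg ip. Standard lead II ECG recorded at 50 mm/s just before dosing and at 1, 5 and 15 min after. Heart rate and P–Q, Q–T and QRS intervals were read. n=6 per group, mean ± SEM, one-way ANOVA.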
With `CCOc1ccccc1N1CCN(CC(O)CN2C(=O)N(C)C(=O)C2(c2ccccc2)c2ccccc2)CC1.Cl` (racemic), the Activity was 246 min⁻¹.

The test system of another series is Rattus norvegicus. Briefly: Antiarrhythmic activity in dosed Wistar rat assessed as protection against barium chloride-induced fibrillation administered 15 mins prior to barium chloride-challenge. Type of series: functional. To be noted: Heart. Summed up:
(§2)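 Szekeres model in male Wistar rats. Activity is gradual disappearance of arrhythmia with restored sinus rhythm; protection against disturbances and death scored. Groups of 6 animals.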
For `CCOc1ccccc1N1CCN(CC(O)CN2C(=O)N(C)C(=O)C2(c2ccccc2)c2ccccc2)CC1.Cl` (racemic), the outcome was inactive.

The test system of another series is Rattus norvegicus. Briefly: Cardiotoxicity in Wistar rat assessed as effect on QRS interval at 10 mg/kg, iv after 5 mins. In kind it is toxicity, organism-based. Set-up: dose 10 mg/kg, route intravenous. The note with it: in vivo. Summed up: as §1
`CCOc1ccccc1N1CCN(CC(O)CN2C(=O)N(C)C(=O)C2(c2ccccc2)c2ccccc2)CC1.Cl` (racemic): the Activity is recorded as 16 ms.

The subject of a further series is Rattus norvegicus. The experiment in a line: Cardiotoxicity in Wistar rat assessed as effect on P-Q interval at 10 mg/kg, iv after 15 mins. Set-up: dose 10 mg/kg, route intravenous. The note with it: in vivo, 0.25 h. Type of series: toxicity, organism-based. The gist of the method: as §1
Consider `CCOc1ccccc1N1CCN(CC(O)CN2C(=O)N(C)C(=O)C2(c2ccccc2)c2ccccc2)CC1.Cl` (racemic), for which the Activity is on record as 79 ms.

For a further series, the system named is Rattus norvegicus. The experiment in a line: Antiarrhythmic activity in Wistar rat assessed as protection against adrenaline-induced extrasystoles at 2.5 to 10 mg/kg, iv administered 15 mins prior to adrenaline-challenge. Type of series: functional, organism-based. The note with it: Heart. Summed up:
(§3)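 Szekeres model in male Wistar rats anaesthetised with thiopental (60 mg/kg ip). Test compound given iv in water (2.5–10 mg/kg) 15 min before adrenaline 20 µg/kg iv. Scored for extrasystoles, bigeminy and mortality; activity means no premature beats and inhibited arrhythmia versus controls.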
On to `CCOc1ccccc1N1CCN(CC(O)CN2C(=O)N(C)C(=O)C2(c2ccccc2)c2ccccc2)CC1.Cl` (racemic), for which the result was Active.

Another series has as its system Rattus norvegicus. Briefly: Antiarrhythmic activity in iv dosed Wistar rat assessed as protection against adrenaline-induced arrhythmia administered 15 mins prior to adrenaline-challenge. The note with it: Heart. Type of series: functional. The gist of the method:
as §3
The ED50 is the dose at which the effect has come halfway, by size or by number of responders. As for `CCOc1ccccc1N1CCN(CC(O)CN2C(=O)N(C)C(=O)C2(c2ccccc2)c2ccccc2)CC1.Cl` (racemic), the 50% effective dose (ED50) came to 0.33 mg/kg.

Another series deals with Rattus norvegicus. The experiment in a line: Cardiotoxicity in Wistar rat assessed as effect on QRS interval at 10 mg/kg, iv after 1 min. Type of series: toxicity, organism-based. Also noted: dose 10 mg/kg, route intravenous. To be noted: in vivo. Summed up: as §1
For the compound `CCOc1ccccc1N1CCN(CC(O)CN2C(=O)N(C)C(=O)C2(c2ccccc2)c2ccccc2)CC1.Cl` (racemic), the Activity is given as 18 ms.

Another series has as its system Rattus norvegicus. Briefly: Cardiotoxicity in Wistar rat assessed as effect on Q-T interval at 10 mg/kg, iv after 1 min. To be noted: in vivo. Type of series: toxicity, organism-based. Set-up: dose 10 mg/kg, route intravenous. Summed up:
as §1
Regarding `CCOc1ccccc1N1CCN(CC(O)CN2C(=O)N(C)C(=O)C2(c2ccccc2)c2ccccc2)CC1.Cl` (racemic), the Activity is on record as 109 ms.

In the next series the test system is Rattus norvegicus. The experiment in a line: Hypotensive activity in normotensive Wistar rat assessed as decrease in diastolic blood pressure at 2.5 to 10 mg/kg, iv at 1 min. Type of series: organism-based, Artery. Set-up: dose 2.5-10 mg/kg, route intravenous. To be noted: in vivo. Summed up:
(§4)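 Right carotid artery cannulated with heparin-saline-filled tubing for blood pressure recording. After 5 min stabilisation, compound injected iv into the caudal vein (2.5–10 mg/kg, 1 ml/kg). Systolic and diastolic pressure followed for 60 min. n=6 per group, mean ± SEM, one-way ANOVA.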
For `CCOc1ccccc1N1CCN(CC(O)CN2C(=O)N(C)C(=O)C2(c2ccccc2)c2ccccc2)CC1.Cl` (racemic), the Activity entry was “Toxic”.

Another series has as its system Rattus norvegicus. Briefly: Cardiotoxicity in Wistar rat assessed as effect on QRS interval at 10 mg/kg, iv after 15 mins. In kind it is toxicity, organism-based. Set-up: dose 10 mg/kg, route intravenous. To be noted: in vivo, 0.25 h. The gist of the method:
as §1
In the case of `CCOc1ccccc1N1CCN(CC(O)CN2C(=O)N(C)C(=O)C2(c2ccccc2)c2ccccc2)CC1.Cl` (racemic), the Activity is on record as 17 ms.

A further series relates to Rattus norvegicus. Briefly: Antiarrhythmic activity in Wistar rat assessed as protection against adrenaline-induced bigeminy at 2.5 to 10 mg/kg, iv administered 15 mins prior to adrenaline-challenge. Type of series: functional, organism-based. The note with it: Heart. The gist of the method: as §3
On to `CCOc1ccccc1N1CCN(CC(O)CN2C(=O)N(C)C(=O)C2(c2ccccc2)c2ccccc2)CC1.Cl` (racemic), for which the result was Active.

The test system of a further series is Rattus norvegicus. The experiment in a line: Antiarrhythmic activity in iv dosed barium chloride-induced Wistar rat arrhythmia model assessed as protection against mortality administered 15 mins prior to barium chloride-challenge. In kind it is functional. To be noted: Heart. Summed up: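 Male Wistar rats (180–250 g), groups of 6. Activity criterion: gradual disappearance of arrhythmia and restoration of sinus rhythm; protection against heart disturbances and death scored.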
As for `CCOc1ccccc1N1CCN(CC(O)CN2C(=O)N(C)C(=O)C2(c2ccccc2)c2ccccc2)CC1.Cl` (racemic), the result was inactive.

The subject of a further series is Rattus norvegicus. The experiment in a line: Cardiotoxicity in Wistar rat assessed as effect on Q-T interval at 10 mg/kg, iv after 5 mins. Type of series: toxicity, organism-based. Set-up: dose 10 mg/kg, route intravenous. The note with it: in vivo. Summed up:
as §1
For the compound `CCOc1ccccc1N1CCN(CC(O)CN2C(=O)N(C)C(=O)C2(c2ccccc2)c2ccccc2)CC1.Cl` (racemic), the Activity was found to be 114 ms.

A further series has as its system Rattus norvegicus. The experiment in a line: Cardiotoxicity in Wistar rat assessed as effect on Q-T interval at 10 mg/kg, iv after 15 mins. Set-up: dose 10 mg/kg, route intravenous. The note with it: in vivo, 0.25 h. Type of series: toxicity, organism-based. Summed up: as §1
With `CCOc1ccccc1N1CCN(CC(O)CN2C(=O)N(C)C(=O)C2(c2ccccc2)c2ccccc2)CC1.Cl` (racemic), the Activity amounted to 118 ms.

The test system of another series is Rattus norvegicus. The experiment in a line: Hypotensive activity in normotensive Wistar rat assessed as decrease in diastolic blood pressure at 2.5 to 10 mg/kg, iv after 1 min measured up to 60 mins. In kind it is organism-based, Artery. Set-up: dose 2.5-10 mg/kg, route intravenous. To be noted: in vivo. Summed up: as §4
For the compound `CCOc1ccccc1N1CCN(CC(O)CN2C(=O)N(C)C(=O)C2(c2ccccc2)c2ccccc2)CC1.Cl` (racemic), the Activity result is listed as “Toxic”.

In the next series the test system is Rattus norvegicus. Briefly: Antiarrhythmic activity in Wistar rat assessed as effect on heart beat at 10 mg/kg, iv after 15 mins. Type of series: functional.
Settings: not given
The gist of the method: as §1
As for `CCOc1ccccc1N1CCN(CC(O)CN2C(=O)N(C)C(=O)C2(c2ccccc2)c2ccccc2)CC1.Cl` (racemic), the Activity is 242 min⁻¹.

The next series has as its system Rattus norvegicus. Briefly: Hypotensive activity in normotensive Wistar rat assessed as decrease in systolic blood pressure at 2.5 to 10 mg/kg, iv at 1 min. In kind it is organism-based, Artery. Set-up: dose 2.5-10 mg/kg, route intravenous. The note with it: in vivo. The gist of the method:
as §4
As to `CCOc1ccccc1N1CCN(CC(O)CN2C(=O)N(C)C(=O)C2(c2ccccc2)c2ccccc2)CC1.Cl` (racemic), the Activity result is on record as “Toxic”.

For another series, the system named is Rattus norvegicus. Briefly: Antiarrhythmic activity in Wistar rat assessed as effect on heart beat at 10 mg/kg, iv after 5 mins. In kind it is functional.
Settings: not given
Summed up:
as §1
Regarding `CCOc1ccccc1N1CCN(CC(O)CN2C(=O)N(C)C(=O)C2(c2ccccc2)c2ccccc2)CC1.Cl` (racemic), the Activity amounted to 241 min⁻¹.

Another series deals with Rattus norvegicus. The experiment in a line: Cardiotoxicity in Wistar rat assessed as effect on P-Q interval at 10 mg/kg, iv after 5 mins. In kind it is toxicity, organism-based. Also noted: dose 10 mg/kg, route intravenous. The note with it: in vivo. The gist of the method: as §1
For the compound `CCOc1ccccc1N1CCN(CC(O)CN2C(=O)N(C)C(=O)C2(c2ccccc2)c2ccccc2)CC1.Cl` (racemic), the Activity stood at 79 ms.

A further series deals with Rattus norvegicus. Briefly: Antiarrhythmic activity in iv dosed Wistar rat assessed as protection against barium chloride-induced extrasystoles administered 15 mins prior to barium chloride-challenge. Type of series: functional. The note with it: Heart. The gist of the method:
as §2
Consider `CCOc1ccccc1N1CCN(CC(O)CN2C(=O)N(C)C(=O)C2(c2ccccc2)c2ccccc2)CC1.Cl` (racemic), for which the outcome was inactive.

In another series the test system is Rattus norvegicus. Briefly: Cardiotoxicity in Wistar rat assessed as effect on P-Q interval at 10 mg/kg, iv after 1 min. Type of series: toxicity, organism-based. Set-up: dose 10 mg/kg, route intravenous. To be noted: in vivo. Summed up: as §1
As to `CCOc1ccccc1N1CCN(CC(O)CN2C(=O)N(C)C(=O)C2(c2ccccc2)c2ccccc2)CC1.Cl` (racemic), the Activity stood at 75 ms.

A further series has as its system Rattus norvegicus. Briefly: Hypotensive activity in normotensive Wistar rat assessed as decrease in systolic blood pressure at 2.5 to 10 mg/kg, iv after 1 min measured up to 60 mins. Type of series: organism-based, Artery. Also noted: dose 2.5-10 mg/kg, route intravenous. To be noted: in vivo. The gist of the method: as §4
In the case of `CCOc1ccccc1N1CCN(CC(O)CN2C(=O)N(C)C(=O)C2(c2ccccc2)c2ccccc2)CC1.Cl` (racemic), the Activity entry was “Toxic”.
